# Experimental data of several laboratories.
# Target: Serine/threonine-protein kinase Nek7 (NEK7, Homo sapiens, UniProt Q8TDX7)
Structure (SMILES),effect on,mode,technique,concentration,quantity,result
Cc1nn(C)cc1-c1nc2c(N3CCN(Cc4ccc(Cl)cc4)CC3)c(Cl)cnc2[nH]1,binding,,competition with immobilised ligand,1 µM,remaining binding,100%
N#CC1(c2ccccn2)CCN(Cc2cc(C(=O)O)c(=O)n3ccccc23)CC1,cell-free assay,,competition with immobilised ligand,1 µM,remaining binding,100%
Cn1cc(-c2cccc(N3CCc4c(sc5c4CC(C)(C)C5)C3=O)c2CO)cc(Nc2ccncn2)c1=O,enzyme activity,inhibitor,,1 µM,inhibition,1%
O=c1[nH]c2ccccc2n1C1CCN(Cc2ccc(-c3[nH]c4cc5ncnc5cc4nc3-c3ccccc3)cc2)CC1,cell-free assay,,,0.5 µM,remaining signal,99.6%
Cn1cc(-c2cc(F)cc(N3CCn4c(cc5c4CCCC5)C3=O)c2CO)cc(Nc2ccc(N3CCN(C4COC4)CC3)cn2)c1=O,enzyme activity,inhibitor,,0.1 µM,inhibition,10%
CC(C)(C)c1cc(C=C(C#N)C#N)cc(Br)c1O,enzyme activity,inhibitor,,0.5 µM,remaining activity,89.5%
Nc1ncc(-c2nc(N3CCOCC3)nc(N3CCOCC3)n2)c(C(F)F)n1,binding,,competition with immobilised ligand,10 µM,remaining binding,70%
COc1cc(Nc2ncc(F)c(Nc3ccc4c(n3)NC(=O)C(C)(C)O4)n2)cc(OC)c1OC,binding,,competition with immobilised ligand,10 µM,inhibition,100%
COc1ncccc1-c1cnn2ccc(N3CCN(C(=O)OC(C)C)CC3)nc12,binding,,competition with immobilised ligand,1 µM,remaining binding,100%
Cn1cncc1[C@](O)(COc1ccc(C#N)cc1-c1ccc(OC(F)(F)F)cc1)c1ccc(C#N)cc1,cell-free assay,,competition with immobilised ligand,1 µM,remaining binding,46%
